Source: ChEMBL document CHEMBL2069243, “Synthesis and SAR of pyridothiazole substituted pyrimidine derived HCV replication inhibitors” (Bioorg Med Chem Lett, 2012)

Legend:
[1] = AUC (0 to 6 hrs) in rat at 10 mg/kg, po; type: ADME, organism-based; parameters: time < 6 hr, dose 10 mg/kg, route oral; settings: plasma
How it was run: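 Rats were dosed orally at 10 mpk in 0.4% methylcellulose, n=2 per compound. Plasma was sampled at 8 time points up to 6 h, and exposure was reported as AUC0-6 h.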

[2] = Cytotoxicity against human hepatoma cells after 3 days by MTS assay; type: cell-based
How it was run: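 MTS cell proliferation assay on replicon cells handled as in the replicon activity assay (seeded one day before, 0.5% DMSO, 10% FBS, serial dilutions), read 3 days after dosing. CC50 is the concentration giving 50% inhibition relative to vehicle-treated cells.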

[3] = Cytotoxicity against human hepatoma cells assessed as decrease in GADPH RNA level after 3 days by Rt-PCR analysis; type: cell-based
Hepatitis C virus = assay: Antiviral activity against Hepatitis C virus 1b con1 infected in human hepatoma cells assessed as decrease in replicon RNA level after 3 days by RT-PCR analysis; type: functional, organism-based, Hepacivirus hominis; settings: genotype 1b Con1, 72 h
How it was run: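 Con1 genotype 1b replicon cells were seeded at 5000 cells/well one day before treatment. Compound in DMSO was added (final 0.5% DMSO, 10% FBS) as 10 serial twofold dilutions in triplicate. Cells were harvested 3 days after dosing. Replicon RNA was quantified by real-time RT-PCR (Taqman), normalized to GAPDH RNA, and EC50 was calculated.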

[4] = Drug uptake in rat liver at 10 mg/kg, po at 6 hrs; type: ADME, organism-based; parameters: dose 10 mg/kg, route oral; settings: read-out: Drug uptake
How it was run: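 Rats were dosed orally at 10 mpk in 0.4% methylcellulose, n=2. Animals were sacrificed at 6 h, and liver was harvested and processed to measure compound concentration (liver C6 h).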

[5] = Cytotoxicity against human hepatoma cells assessed as inhibition of [14C]thymidine incorporation after 3 days by TopCount analysis; type: cell-based
How it was run: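 Replicon cells were seeded in scintillating microplates one day before treatment. Compound dilutions in triplicate were added with [methyl-14C]-thymidine (final 0.5 uCi/mL) and incubated 3 days. Incorporated label was counted by scintillation proximity. DNA CC50 is the concentration giving 50% inhibition of thymidine incorporation versus vehicle-treated cells.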

For `Cc1ccc([C@@H](C)Nc2nc(C)c(-c3nc4cnccc4s3)c(N[C@@H]3C[C@H](CO)[C@@H](O)[C@H]3O)n2)cc1`, the AUC(0-t) at 6 h [1] was 0.1 µM·h, the CC50 at 72 h [2] was greater than 25 µM and the CC50 at 72 h [3] was 25 µM. For the same compound, the EC50 (Hepatitis C virus) was 114 nM and the concentration at 6 h [4] was 116 ng/g.

In the case of `Cc1nc(Nc2ccccc2)nc(N[C@@H]2C[C@H](CO)[C@@H](O)[C@H]2O)c1-c1nc2cnccc2s1`, the AUC(0-t) at 6 h [1] is reported as 0.2 µM·h, the CC50 at 72 h [2] is reported as greater than 25 µM and the CC50 at 72 h [3] is reported as 25 µM. The EC50 (Hepatitis C virus) was 168 nM and the concentration at 6 h [4] was 29 ng/g.

`Cc1nc(N)nc(N[C@@H]2C[C@H](CO)[C@@H](O)[C@H]2O)c1-c1nc2cnccc2s1` showed a CC50 at 72 h [2] of 18 µM, a CC50 at 72 h [3] of 25 µM and an EC50 (Hepatitis C virus) of 124 nM.

For `Cc1nc(NCc2c(F)cccc2F)nc(N[C@@H]2C[C@H](CO)[C@@H](O)[C@H]2O)c1-c1nc2cnccc2s1`, the CC50 at 72 h [2] was 10 µM, the CC50 at 72 h [3] was 4 µM and the EC50 (Hepatitis C virus) was 1 nM.

`COC(=O)CCc1nccc2sc(-c3c(C)nc(N[C@H](C)c4ccc(OC(F)(F)F)cc4)nc3N[C@@H]3C[C@H](CO)[C@@H](O)[C@H]3O)nc12` showed a CC50 at 72 h [2] of 14 µM, a CC50 at 72 h [3] of 23 µM and an EC50 (Hepatitis C virus) of 59 nM.

`Cc1nc(N[C@H](C)c2ccccc2OC(F)(F)F)nc(N[C@@H]2C[C@H](CO)[C@@H](O)[C@H]2O)c1-c1nc2cnccc2s1` showed an AUC(0-t) at 6 h [1] of 0.5 µM·h, a CC50 at 72 h [2] of 23 µM and a CC50 at 72 h [3] of 24 µM. For the same compound, the EC50 (Hepatitis C virus) was 17 nM and the concentration at 6 h [4] was 506 ng/g.

`Cc1nc(N[C@H](C)c2ccc(OC(F)(F)F)cc2)nc(N[C@@H]2C[C@H](CO)[C@@H](O)[C@H]2O)c1-c1nc2c(C(C)C)nccc2s1` gave an AUC(0-t) at 6 h [1] of 3.2 µM·h, a CC50 at 72 h [2] of 10 µM and a CC50 at 72 h [3] of 11 µM. It also gave an EC50 (Hepatitis C virus) of 26 nM and a concentration at 6 h [4] of 8500 ng/g.

With `Cc1ccc(C2(Nc3nc(C)c(-c4nc5cnccc5s4)c(N[C@@H]4C[C@H](CO)[C@@H](O)[C@H]4O)n3)CC2)cc1` the CC50 at 72 h [2] was greater than 25 µM, the CC50 at 72 h [3] was 25 µM and the EC50 (Hepatitis C virus) was 3160 nM.

For `Cc1cc2sc(-c3c(C)nc(N[C@H](C)c4ccc(OC(F)(F)F)cc4)nc3N[C@@H]3C[C@H](CO)[C@@H](O)[C@H]3O)nc2c(C)n1`, the AUC(0-t) at 6 h [1] was 5.6 µM·h, the CC50 at 72 h [2] was 12 µM and the CC50 at 72 h [3] was 20 µM. For the same compound, the EC50 (Hepatitis C virus) was 43 nM and the concentration at 6 h [4] was 9800 ng/g.

For `Cc1nc(N[C@H](C)c2ccc(OC(F)(F)F)cc2)nc(N[C@@H]2C[C@H](CO)[C@@H](O)[C@H]2O)c1-c1nc2c(CC(C)(C)C)nccc2s1`, the AUC(0-t) at 6 h [1] was 3.2 µM·h, the CC50 at 72 h [2] was 13 µM and the CC50 at 72 h [3] was 10 µM. For the same compound, the EC50 (Hepatitis C virus) was 26 nM and the concentration at 6 h [4] was 4400 ng/g.

In the case of `Cc1nc(N[C@H](C)c2ccc(OC(F)(F)F)cc2)nc(N[C@@H]2C[C@H](CO)[C@@H](O)[C@H]2O)c1-c1nc2cnccc2s1`, the AUC(0-t) at 6 h [1] is reported as 1.6 µM·h, the CC50 at 72 h [2] is reported as greater than 25 µM and the CC50 at 72 h [5] is reported as 6 µM. It also gave a CC50 at 72 h [3] of 25 µM, an EC50 (Hepatitis C virus) of 16 nM and a concentration at 6 h [4] of 1800 ng/g.

With `Cc1nc(N[C@@H](C)c2ccccc2)nc(N[C@@H]2C[C@H](CO)[C@@H](O)[C@H]2O)c1-c1nc2cnccc2s1` the AUC(0-t) at 6 h [1] was 0.1 µM·h, the CC50 at 72 h [2] was greater than 25 µM and the CC50 at 72 h [3] was 25 µM. For the same compound, the EC50 (Hepatitis C virus) was 222 nM and the concentration at 6 h [4] was 77 ng/g.

Work on `Cc1nc(N[C@H](C)c2ccccc2)nc(N[C@@H]2C[C@H](CO)[C@@H](O)[C@H]2O)c1-c1nc2cnccc2s1` yielded an AUC(0-t) at 6 h [1] of 0.2 µM·h, a CC50 at 72 h [2] greater than 25 µM and a CC50 at 72 h [3] of 25 µM. For the same compound, the EC50 (Hepatitis C virus) was 7 nM and the concentration at 6 h [4] was 104 ng/g.

In the case of `CNc1nc(C)c(-c2nc3cnccc3s2)c(N[C@@H]2C[C@H](CO)[C@@H](O)[C@H]2O)n1`, the AUC(0-t) at 6 h [1] is reported as 0.3 µM·h, the CC50 at 72 h [2] is reported as 20 µM and the CC50 at 72 h [3] is reported as 14 µM. The EC50 (Hepatitis C virus) was 52 nM.

`Cc1nc(N[C@H](C)c2ccc(OC(F)(F)F)cc2)nc(N[C@@H]2C[C@H](CO)[C@@H](O)[C@H]2O)c1-c1nc2c(N)nccc2s1` showed a CC50 at 72 h [2] greater than 25 µM, a CC50 at 72 h [3] of 25 µM and an EC50 (Hepatitis C virus) of 37 nM.

Work on `Cc1nc(N[C@H](C)c2ccc(F)cc2)nc(N[C@@H]2C[C@H](CO)[C@@H](O)[C@H]2O)c1-c1nc2cnccc2s1` yielded a CC50 at 72 h [2] of 25 µM, a CC50 at 72 h [3] of 25 µM and an EC50 (Hepatitis C virus) of 222 nM.

Compound `CCCc1nccc2sc(-c3c(C)nc(N[C@H](C)c4ccc(OC(F)(F)F)cc4)nc3N[C@@H]3C[C@H](CO)[C@@H](O)[C@H]3O)nc12` has an AUC(0-t) at 6 h [1] of 0.8 µM·h, a CC50 at 72 h [2] of 13 µM and a CC50 at 72 h [3] of 13 µM. The EC50 (Hepatitis C virus) was 20 nM and the concentration at 6 h [4] was 1260 ng/g.

With `CCc1nc(C)cc2sc(-c3c(C)nc(N[C@H](C)c4ccc(OC(F)(F)F)cc4)nc3N[C@@H]3C[C@H](CO)[C@@H](O)[C@H]3O)nc12` the AUC(0-t) at 6 h [1] was 25 µM·h, the CC50 at 72 h [2] was 24 µM and the CC50 at 72 h [3] was 23 µM. The EC50 (Hepatitis C virus) was 264 nM and the concentration at 6 h [4] was 257 ng/g.
